# According to ChEMBL document CHEMBL3826969, “Synthesis and anticancer potential of novel xanthone derivatives with 3,6-substituted chains” (Bioorg Med Chem, 2016):
# The source made the active and inactive calls. No cut-off for these calls is given here.
# Columns and labels:
# A549 [1] = assay: Induction of apoptosis in human A549 cells assessed as viable cells at 25 uM after 48 hrs by Annexin V-FITC/propidium iodide staining based flow cytometry (reference value: 98.2 %); type: functional; conditions: A549, 48 h, read-out: Activity
# A549 [2] = assay: Cytotoxicity against human A549 cells assessed as cell growth inhibition after 48 hrs by MTT assay; type: functional, cell-based; conditions: A549, 48 h
# Summary of the method: (§1)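 Cells seeded in 96-well plates (MDA-MB-231, A549, AsPC-1 5×10^3; PC-3 8×10^3; HCT116 1×10^4 per well), attached 24 h in RPMI-1640 with 10% fetal calf serum at 37°C, 5% CO2. Serially diluted compound (final 0–400 μM, DMSO <0.1%) added for 48 h; 5-FU positive control. MTT read at 560 nm, triplicate; viability = treated/vehicle mean OD.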
# A549 [3] = assay: Cell cycle arrest in human A549 cells assessed as accumulation at G0/G1 phase at 25 uM after 48 hrs by propidium iodide staining based flow cytometry (reference value: 68.1 %); type: functional
# Summary of the method: (§2)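 A549 cells exposed 48 h to derivative (25 µM), collected, fixed overnight in 70% ethanol, then stained 30 min at room temperature with 50 µg/mL propidium iodide, 200 µg/mL RNase A and 0.3% Triton X-100. Flow cytometry gave sub-G1, G0/G1, S and G2/M fractions; profile from 3 independent experiments.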
# [4] = Cytotoxicity against human HCT116 cells assessed as cell growth inhibition after 48 hrs by MTT assay; type: functional, cell-based; conditions: HCT-116, 48 h; summary of the method: as §1
# ASPC1 = assay: Cytotoxicity against human AsPC1 cells assessed as cell growth inhibition after 48 hrs by MTT assay; type: functional, cell-based; conditions: ASPC1, 48 h; summary of the method: as §1
# A549 [5] = assay: Cell cycle arrest in human A549 cells assessed as accumulation at G2/M phase at 25 uM after 48 hrs by propidium iodide staining based flow cytometry (reference value: 23.4 %); type: functional; summary of the method: as §2
# A549 [6] = assay: Induction of apoptosis in human A549 cells assessed as necrotic cells at 25 uM after 48 hrs by Annexin V-FITC/propidium iodide staining based flow cytometry (reference value: 0.1 %); type: functional
# A549 [7] = assay: Cell cycle arrest in human A549 cells assessed as accumulation at S phase at 25 uM after 48 hrs by propidium iodide staining based flow cytometry (reference value: 9.3 %); type: functional; summary of the method: as §2
# [8] = Cytotoxicity against human PC3 cells assessed as cell growth inhibition after 48 hrs by MTT assay; type: functional, cell-based; conditions: PC-3, 48 h; summary of the method: as §1
# A549 [9] = assay: Induction of apoptosis in human A549 cells assessed as late apoptotic cells at 25 uM after 48 hrs by Annexin V-FITC/propidium iodide staining based flow cytometry (reference value: 1.2 %); type: functional
# MDA-MB-231 = assay: Cytotoxicity against human MDA-MB-231 cells assessed as cell growth inhibition after 48 hrs by MTT assay; type: functional, cell-based; conditions: MDA-MB-231, 48 h; summary of the method: as §1
# A549 [10] = assay: Induction of apoptosis in human A549 cells assessed as early apoptotic cells at 25 uM after 48 hrs by Annexin V-FITC/propidium iodide staining based flow cytometry (reference value: 0.5 %); type: functional
# A549 [11] = assay: Induction of apoptosis in human A549 cells assessed as increase in caspase 3/7 activity at 25 uM after 48 hrs by Caspase-Glo 3/7 assay relative to control; type: functional
# Summary of the method: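 A549 cells (8×10^3) plated in duplicate in 96-well plates, treated 25 µM for 48 h. Caspase-Glo 3/7 luminescence read after 1 h with substrate; blank (medium plus reagent) subtracted; fold increase = treated/control reading; mean ± 1 SD.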
# A549 [12] = assay: Induction of apoptosis in human A549 cells assessed as increase in caspase 3/7 activity after 48 hrs by Caspase-Glo 3/7 assay relative to control; type: functional
# Summary of the method: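 In duplicate, 8 × 10^3 A549 cells were treated with 25 µM compound for 48 h. Caspase-3/7 luminescence was read 1 h after adding the Caspase-Glo 3/7 substrate, with blank (medium plus reagent) subtracted. Fold increase = treated reading / control reading. Mean ± 1 SD.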
# A549 [13] = assay: Cell cycle arrest in human A549 cells assessed as accumulation at G2/M phase after 48 hrs by propidium iodide staining based flow cytometry (reference value: 23.4 %); type: functional
# Summary of the method: (§3)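 A549 cells exposed 48 h to 25 µM xanthone derivative, fixed overnight in 70% ethanol, then stained 30 min at room temperature with 50 µg/mL propidium iodide, 200 µg/mL RNase A and 0.3% Triton X-100. Sub-G1, G0/1, S and G2/M fractions were measured by flow cytometry. Three independent experiments.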
# A549 [14] = assay: Cell cycle arrest in human A549 cells assessed as accumulation at G0/G1 phase after 48 hrs by propidium iodide staining based flow cytometry (reference value: 68.1 %); type: functional; summary of the method: as §3
# A549 [15] = assay: Induction of apoptosis in human A549 cells assessed as viable cells after 48 hrs by Annexin V-FITC/propidium iodide staining based flow cytometry (reference value: 98.2 %); type: functional
# Summary of the method: (§4)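 2 × 10^5 A549 cells seeded and given 25 µM compound for 48 h. Cells were trypsinized and washed in ice-cold PBS. 1 × 10^5 cells were stained with Annexin V-FITC plus propidium iodide in binding buffer for 15 min at room temperature, diluted with binding buffer, kept on ice, and run on a flow cytometer. Quadrants: viable, early apoptotic, late apoptotic, necrotic.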
# A549 [16] = assay: Cell cycle arrest in human A549 cells assessed as accumulation at S phase after 48 hrs by propidium iodide staining based flow cytometry (reference value: 9.3 %); type: functional; summary of the method: as §3
# A549 [17] = assay: Induction of apoptosis in human A549 cells assessed as necrotic cells after 48 hrs by Annexin V-FITC/propidium iodide staining based flow cytometry (reference value: 0.1 %); type: functional; summary of the method: as §4
# A549 [18] = assay: Induction of apoptosis in human A549 cells assessed as late apoptotic cells after 48 hrs by Annexin V-FITC/propidium iodide staining based flow cytometry (reference value: 1.2 %); type: functional; summary of the method: as §4
# A549 [19] = assay: Induction of apoptosis in human A549 cells assessed as early apoptotic cells after 48 hrs by Annexin V-FITC/propidium iodide staining based flow cytometry (reference value: 0.5 %); type: functional; summary of the method: as §4
Compound,viability at 25 µM (A549 [1]) [%],IC50 (A549 [2]) [µM],Activity (A549 [3]) [%],IC50 [4] [µM],IC50 (ASPC1) [µM],Activity (A549 [5]) [%],Activity (A549 [6]) [%],Activity (A549 [7]) [%],IC50 [8] [µM],Activity (A549 [9]) [%],IC50 (MDA-MB-231) [µM],Activity (A549 [10]) [%],other results
O=C(COc1ccc2c(=O)c3ccc(OCC(=O)N4CCOCC4)cc3oc2c1)N1CCOCC1,97.9,> 400,65.7,> 400,> 400,25.1,0.9,9.6,> 400,0.7,> 400,0.5,–
Cc1c(OCC(=O)N2CC(C)OC(C)C2)ccc2c(=O)c3ccc(OCC(=O)N4CC(C)OC(C)C4)cc3oc12 (stereo not drawn),98.3,295,66.9,141,116,24,0.2,9.7,214,0.8,385,0.7,–
Cc1c(OCC(=O)NC2CCCCC2C)ccc2c(=O)c3ccc(OCC(=O)NC4CCCCC4C)cc3oc12 (stereo not drawn),93.6,22.3,61.8,18.3,15.4,29.1,1,9.4,23.3,2.4,11,3.1,Activity (A549 [11]): inactive
Cc1c(OCC(=O)NCC2CCCO2)ccc2c(=O)c3ccc(OCC(=O)NCC4CCCO4)cc3oc12 (stereo not drawn),95.4,27.5,74.6,33.8,78.7,13,0.9,13.2,34.5,2.5,98.4,1.2,Activity (A549 [11]): inactive
CC1CCCC(C)N1C(=O)COc1ccc2c(=O)c3ccc(OCC(=O)N4C(C)CCCC4C)cc3oc2c1 (stereo not drawn),87.7,17.2,57.4,15.7,13.8,33.5,1.1,9.8,6.68,9.1,24.3,1.5,fold change (FC) (A549 [11]): 2.31
O=C(COc1ccc2c(=O)c3ccc(OCC(=O)NCC4CCCO4)cc3oc2c1)NCC1CCCO1 (stereo not drawn),96.5,> 400,64.6,> 400,> 400,26.3,1.8,9.5,249,1.2,> 400,0.5,–
CCOC(=O)N1CCN(C(=O)COc2ccc3c(=O)c4ccc(OCC(=O)N5CCN(C(=O)OCC)CC5)c(C)c4oc3c2)CC1,97.1,84.9,65.5,8.16,34.1,23.2,0.3,11.9,53.3,1.1,64.5,1.6,Activity (A549 [11]): inactive
O=c1[nH]cc(F)c(=O)[nH]1 [FLUOROURACIL],–,39.9,–,15.4,98,–,–,–,72.1,–,35.9,–,fold change (FC) (A549 [12]): 4.2; Activity (A549 [13]): 11.7%; Activity (A549 [14]): 74.3%; Activity (A549 [15]): 93.2%; Activity (A549 [16]): 15.3%; Activity (A549 [17]): 0.6%; Activity (A549 [18]): 1%; Activity (A549 [19]): 5.2%
CN1CCN(C(=O)COc2ccc3c(=O)c4ccc(OCC(=O)N5CCN(C)CC5)cc4oc3c2)CC1,94.1,> 400,66.4,> 400,> 400,24.2,2.7,10.1,> 400,2.5,> 400,0.7,–
Cc1c(OCC(=O)N2CC(C)CC(C)C2)ccc2c(=O)c3ccc(OCC(=O)N4CC(C)CC(C)C4)cc3oc12 (stereo not drawn),49,4.59,78.9,6.09,4.76,15.5,1.1,6,6.18,12.4,8.06,37.5,fold change (FC) (A549 [11]): 2.04
Cc1c(OCC(=O)N2CCOCC2)ccc2c(=O)c3ccc(OCC(=O)N4CCOCC4)cc3oc12,98.7,> 400,61,> 400,> 400,28,0.1,11.8,> 400,0.4,> 400,0.9,–
Cc1c(OCC(=O)N2C(C)CCCC2C)ccc2c(=O)c3ccc(OCC(=O)N4C(C)CCCC4C)cc3oc12 (stereo not drawn),80.7,10.6,75.7,7.63,7.1,17.6,2.1,6.9,4.27,9.8,7.31,7.3,fold change (FC) (A549 [11]): 3.45
Cc1c(OCC(=O)N2CCN(C)CC2)ccc2c(=O)c3ccc(OCC(=O)N4CCN(C)CC4)cc3oc12,95.6,181,71.2,119,97.8,20.7,0.6,9,89.2,3.1,257,0.7,–
